Bioassay records from PubChem BioAssay.
A selection: hits, their analogues and other compounds. The true share with any hit is near 3.5%.
RGS4 inh: RGS4 inhibitors, primary screen, cell-based, HEK293 M3R inducible RGS4, calcium flux; B-score at 10 µM; AID 463165, 2010; hit rate 0.45% among 310,000; Fluo-4 calcium flux; active compounds read high; triggered by carbachol at its EC20; Regulator of G-protein signaling 4 (Homo sapiens), P49798;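 active = B-score, a plate-corrected calcium signal, over three deviations above library mean, with baseline fluorescence within five deviations of library mean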;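 also: RGS4 expression induced by doxycycline in cells with stable M3 receptor; B-score is computed from the integrated fluorescence ratio over baseline after carbachol; higher B-score means a larger calcium signal and so more RGS4 inhibition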
Target sequence (P49798 whole entry, looked up): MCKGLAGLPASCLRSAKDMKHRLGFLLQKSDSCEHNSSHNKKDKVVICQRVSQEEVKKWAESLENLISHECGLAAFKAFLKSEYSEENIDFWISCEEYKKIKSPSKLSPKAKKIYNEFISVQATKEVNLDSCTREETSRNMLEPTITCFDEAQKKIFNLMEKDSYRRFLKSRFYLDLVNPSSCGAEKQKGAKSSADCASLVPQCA
RGS4 act: RGS4 potentiators or activators, primary screen, cell-based, HEK293 M3R inducible RGS4, calcium flux | carbachol calcium flux Fluo4; active compounds read low | B-score at 10 µM | hit rate 0.92% among 310,000 | AID 463111, 2010;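 active = B-score of the integrated calcium signal more than 4 SD below the library mean, with starting fluorescence not abnormally high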;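 also: negative B-score means reduced calcium response which marks RGS4 activation or potentiation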
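Detection: kinetic calcium fluorescence imaging with Fluo4-AM dye, 2 µM / Material: HEK293 cells with stable M3R and inducible RGS4 / Schedule: recording 10 s baseline at 1 Hz, 100 s post-agonist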
MrgX1 allo act: positive allosteric modulators of MrgX1, primary screen, HEK293 cells, Fluo-4 calcium flux; hit rate 0.63% among 310,000; FDSS; active compounds read high; Mas-related G-protein coupled receptor member X1 (Homo sapiens), Q96LB2; AID 588675, 2011; B-score at 10 µM;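 active = plate-corrected calcium response at least 3 library SD above typical, normal starting fluorescence, not activating the receptor alone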;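 also: compound read alongside a low EC10 to EC30 dose of BAM8-22 agonist; peak minus trough fluorescence over baseline measured at the second addition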
Target sequence (Q96LB2 whole entry, looked up): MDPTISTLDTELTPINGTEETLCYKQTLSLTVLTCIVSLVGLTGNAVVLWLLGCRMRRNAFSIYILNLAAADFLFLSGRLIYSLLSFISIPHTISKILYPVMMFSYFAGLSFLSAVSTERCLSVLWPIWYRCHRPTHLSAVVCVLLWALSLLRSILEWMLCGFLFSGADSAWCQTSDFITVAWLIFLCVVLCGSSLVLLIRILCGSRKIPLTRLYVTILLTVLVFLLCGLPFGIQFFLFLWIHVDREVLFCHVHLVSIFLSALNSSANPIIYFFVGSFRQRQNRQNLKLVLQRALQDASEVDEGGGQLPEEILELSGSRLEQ
MrgX1 ag: agonists of human MrgX1 receptor, primary screen, HEK293 cells, Fluo-4 calcium flux; hit rate 0.44% among 310,000; Mas-related G-protein coupled receptor member X1 (Homo sapiens), Q96LB2; Fluo-4 calcium fluorescence, agonist mode; active compounds read high; B-score at 10 µM;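 active = calcium response B-score plate-corrected fluorescence ratio at least 3 library SD, with starting fluorescence B-score inside 5 SD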
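times = overnight plating, then 30 min 37 °C plus 30 min room-temperature dye loading | assay system = stable human MrgX1 HEK293 cell line | input = fifteen thousand cells per well | signal = kinetic calcium dye fluorescence, Fluo-4 NW | dosing = compound delivered in addition one of three | read-out = B-scored fluorescence response ratio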
MrgX1 antagonist: antagonists of human MrgX1 receptor, primary screen, HEK293 cells, Fluo-4 calcium flux; Mas-related G-protein coupled receptor member X1 (Homo sapiens), Q96LB2; BAM8-22 antagonism; active compounds read low; B-score at 10 µM; hit rate 1.3% among 310,000;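 active = calcium-response B-score plate-corrected more than 3 library SD below zero, starting fluorescence within 5 deviations, no agonist response on first addition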;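 also: peak minus trough fluorescence over baseline after final BAM8-22 challenge near maximal dose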
MrgX1 PAM conf: MrgX1 positive allosteric modulators, duplicate retest, confirmation, HEK293 cells, Fluo-4 calcium flux; shares compounds with MrgX1 allo act; Fluo-4 calcium fluorescence, FDSS; activation (ratio percentage), % at 10 µM; hit rate 13% among 1,200; AID 602413, 2012;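 active = ratio at least 3 SD above the weak peptide control, stable starting fluorescence, no direct agonism earlier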;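 also: compound followed by low BAM8-22 agonist challenge near EC20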
HEK293 Ca flux: nonspecific calcium signal in parental HEK293, confirmation, counter-screen for MrgX1 antagonist project, parental HEK293 cells, Fluo-4 calcium flux; shares compounds with MrgX1 antagonist; Fluo-4 calcium fluorescence, FDSS; fluorescence ratio F(max-min)/F0 at 10 µM; hit rate 2% among 4,000;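 active = duplicate-averaged calcium fluorescence ratio at least three times the standard deviation of buffer wells, a nonspecific response in parental cells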
HEK293 Ca counter: calcium response in parental HEK293 cells, primary screen, counter-screen for MrgX1 allosteric activator project, cell-based, Fluo-4 calcium flux, duplicate; shares compounds with MrgX1 antagonist; Fluo-4 fluorescence ratio; active compounds read high; fluorescence ratio F(max-min)/F0 at 10 µM; hit rate 0.4% among 4,000;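 active = calcium fluorescence ratio, averaged over duplicates, at least 3 SD of the buffer-well ratio, meaning a nonspecific response in receptor-free cells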;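 also: untransfected parental HEK293 lacking MrgX1 used as counterscreen for MrgX1 allosteric activators; fluorescence change taken during the second addition on a kinetic imager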
HEK293 Ca cntr2: calcium response in parental HEK293 cells, primary screen, counter-screen for MrgX1 agonist project, cell-based, Fluo-4 calcium flux, duplicate, agonist mode; shares compounds with MrgX1 antagonist; Fluo-4 calcium fluorescence (FDSS); active compounds read high; fluorescence ratio F(max-min)/F0 at 10 µM; hit rate 8.7% among 4,000; AID 624115, 2012;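 active = calcium fluorescence ratio at least three times the spread of buffer wells, meaning a non-specific response in parental cells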
Starred values were filed as active, the others as inactive; i = inactive; . = no result given.

SMILES | RGS4 inh | RGS4 act | MrgX1 allo act | MrgX1 ag | MrgX1 antagonist | MrgX1 PAM conf | HEK293 Ca flux | HEK293 Ca counter | HEK293 Ca cntr2
CC1(C)Cc2ccccc2/C(=C/C(=O)N2CCCCCC2)N1 | i | i | i | i | i | . | . | . | .
Cn1cccc1-c1nc2ccc(NC(=O)c3ccccc3)cc2[nH]1 | i | i | 7.2* | i | i | 39%* | i | i | i
COc1ccc(Cl)cc1N(CC(=O)Nc1cccc(SC)c1)S(C)(=O)=O | i | i | 8.3* | i | i | i | i | i | i
O=C(Nc1ccc(Cl)cc1)NC1CCCCC1Cc1ccco1 (stereo not drawn) | i | i | 15* | i | i | 5.5%* | i | i | i
Cc1nn(-c2ccc(N3CCCCC3)nn2)c(C)c1CCC(=O)Nc1cc(F)ccc1F | i | i | 7.8* | i | i | i | i | i | i
CC(C)(C)Nc1ncnc2c1cnn2-c1ccccc1 | i | i | 7.7* | i | i | i | i | i | i
CC(=O)Nc1ccc2c(c1)c1ccccc1n2C(C)=O | i | i | i | i | i | . | . | . | .
CCCCOc1ccccc1NC(=O)CSc1nnnn1C(C)(C)C | i | i | 22* | i | i | i | i | i | i
O=C(COC(=O)c1cccc(O)c1)Nc1ccc(OC(F)F)cc1 | i | i | 10* | i | i | i | i | i | i
O=C(OCC(=O)N1CCCC1)c1ccc(S(=O)(=O)Nc2ccccc2)cc1 | i | i | 12* | i | i | i | i | i | i
O=C(Nc1ccccc1F)Oc1cccc(OC(=O)Nc2ccccc2F)c1 | i | i | 7.5* | i | i | i | i | i | i
CN(C)S(=O)(=O)c1cccc(NC(=O)c2c[nH]c3ccccc23)c1 | i | i | 9.9* | i | i | i | i | i | i
COc1cccc(-c2nnc(SCC(=O)Nc3cc(C)ccc3OC)n2N)c1 | i | i | i | i | i | . | . | . | .
CC(=O)N/C(=N/c1nc(C)cc(C)n1)Nc1ccc(NC(C)=O)cc1 | i | i | i | i | i | . | . | . | .
COCCCNC(=O)N1c2ccccc2Sc2ccccc21 | i | i | i | i | i | . | . | . | .
O=C(NCCCNC(=O)c1ccc(-c2cccc(Cl)c2)o1)c1cnccn1 | i | i | 13* | i | i | i | i | i | i
CS(=O)(=O)c1cc([N+](=O)[O-])c(Sc2nc3ccccc3[nH]2)c([N+](=O)[O-])c1 | i | i | i | i | i | . | . | . | .
COc1ccc(OC)c2sc(N(CCN(C)C)C(=O)c3cc(Cl)sc3Cl)nc12 | i | i | 21* | i | i | i | i | i | i
COc1ccc(C)cc1NC(=O)C1CCN(C(=O)Cc2ccccc2)CC1 | i | i | 11* | i | i | i | i | i | i
Cc1sc(NC(=O)c2ccco2)c(CN2CCC(C)CC2)c1C | i | i | i | i | i | . | . | . | .
Clc1ccc(CSc2cc3c(nn2)-c2ccccc2CC3)cc1 | i | i | 8* | i | i | i | i | 48* | i
O=C(CNC(=O)c1ccc(Br)o1)NCc1cccc(Cl)c1 | i | i | i | i | i | . | . | . | .
CCc1ccc(/C=N/NC(=O)Cc2cccn2C)cc1 | i | i | 27* | i | i | 13%* | i | i | i
NC(=O)CSc1nc(C23CC4CC(CC(C4)C2)C3)nc2ccccc12 | i | i | 17* | i | i | 14%* | i | i | i
N#CC(C(=O)NC1CC1)c1nc2ccccc2nc1N1CCN(C/C=C/c2ccccc2)CC1 (stereo not drawn) | i | i | 9.3* | i | i | i | i | i | i
SMILES | RGS4 inh | RGS4 act | MrgX1 allo act | MrgX1 ag | MrgX1 antagonist | MrgX1 PAM conf | HEK293 Ca flux | HEK293 Ca counter | HEK293 Ca cntr2
Cc1cc(C)c(NC(=O)Cn2nc(-c3ccccc3)nc2-c2ccccc2)c(C)c1 | i | i | i | i | i | . | . | . | .
CN1CCN(C(=O)CCCN2C(=O)/C(=C/c3ccccc3)SC2=S)CC1 | i | i | i | i | i | . | . | . | .
COCCn1c(SCC#N)nnc1-c1ccc(OC)cc1 | i | i | i | i | i | . | . | . | .
COc1ccc(C(CNC(=O)C(C)(C)Oc2ccc(Cl)cc2)N2CCCCC2)cc1 (stereo not drawn) | i | i | i | i | i | . | . | . | .
O=C(c1ccc2c(c1)OCO2)N1CCN(c2ccc(Cl)cc2)CC1 | i | i | i | i | i | . | . | . | .
COc1ccc(Cn2c(N)c(S(=O)(=O)c3cccs3)c3nc4ccccc4nc32)cc1 | i | i | i | i | i | . | . | . | .
CCc1ccc(-c2cc(C(=O)Nn3cnnc3)c3ccccc3n2)cc1 | i | i | i | i | i | . | . | . | .
Clc1cccc2c1Sc1ccccc1CC2N1CCNCC1 (stereo not drawn) | i | i | 14* | i | i | i | i | i | i
CCOc1ccccc1N(CC(=O)NC1CCCCC1)S(=O)(=O)c1ccc(C)cc1 | i | i | 9.2* | i | i | i | i | i | i
